# Rtt109 HAT inh: inhibitors of Candida albicans Rtt109/Vps75 histone acetyltransferase; Q5AAJ8; purified Rtt109/Vps75, ThioGlo CoA-SH fluorescence, 4 h; inhibition, % at 34.9 µM; 330,000 compounds, 0.16% hits; AID 540336;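 active = inhibition of at least 50% in every replicate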
# FGF22 binding: FGF22 (human) thermal shift binding; Q9HCT0; recombinant FGF22 thermal shift, SYPRO orange fluorescence; percent of sucrose octasulfate shift, DMSO zero; activity (Tm shift, normalised), % at 9.99 µM; 340,000 compounds, 1.5% hits;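 active = mean Tm shift, scaled 0 neutral to 100 positive control, at about 1.3% or above, every replicate too, limit read from the data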
# Target sequence (Q9HCT0 whole entry, looked up): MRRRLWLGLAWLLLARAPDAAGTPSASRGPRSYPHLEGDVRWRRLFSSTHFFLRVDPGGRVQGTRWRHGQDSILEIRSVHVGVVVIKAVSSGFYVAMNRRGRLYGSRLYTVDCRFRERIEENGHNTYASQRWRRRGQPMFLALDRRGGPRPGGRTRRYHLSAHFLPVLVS
# ARFGAP1 inh: inhibitors of rat ARFGAP1; Arfgap1-stimulated ARF1 GTP hydrolysis, GDP FP detection; inhibition, % at 16.5 µM; Q62848; 360,000 compounds, 0.26% hits; AID 651572;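 active = inhibition above a per-plate limit, mean inhibition of low control wells plus 3 SD, cut at about 25% in these data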
# Target sequence (Q62848 1-136 limits assumed): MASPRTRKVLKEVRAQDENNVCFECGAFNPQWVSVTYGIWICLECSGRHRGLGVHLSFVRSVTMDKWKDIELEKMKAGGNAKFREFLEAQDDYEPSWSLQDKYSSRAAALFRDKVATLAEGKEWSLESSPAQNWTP
#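 Repeats: one replicate per compound; assay system: rat Arfgap1 catalytic domain, aa 1-136; times: enzyme reaction 120 min at 25 °C after 20 min preincubation; detection: FP of antibody-bound GDP Alexa 633 tracer, ex 620/em 688 nm; benchmarks: high control wells lacking Arfgap1, low control full reaction with DMSO; reagent: human ARF1(Δ1-17)-GTP substrate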
# Efflux pump inh: inhibitors of Candida antifungal efflux pumps expressed in yeast; inhibition, % at 10 µM; 330,000 compounds, 0.44% hits; S. cerevisiae Candida pump triplex, Nile Red efflux; AID 485275;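 active = plate passing quality check with inhibition over a set limit, or well fluorescence over plate mean plus 4 SD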;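 also: Nile Red retained in pooled yeast measured as flow cytometry median fluorescence; higher means more Nile Red kept so more efflux inhibition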
# ASAP1 GAP inh: blocks human ASAP1-stimulated Arf1 GTP hydrolysis. AID 624377. Q9ULH1. inhibition, % at 16.5 µM. GDP FP detection. 360,000 compounds, 0.19% hits; in the data active = inhibition above about 25%
# Target sequence (Q9ULH1 325-724 limits assumed): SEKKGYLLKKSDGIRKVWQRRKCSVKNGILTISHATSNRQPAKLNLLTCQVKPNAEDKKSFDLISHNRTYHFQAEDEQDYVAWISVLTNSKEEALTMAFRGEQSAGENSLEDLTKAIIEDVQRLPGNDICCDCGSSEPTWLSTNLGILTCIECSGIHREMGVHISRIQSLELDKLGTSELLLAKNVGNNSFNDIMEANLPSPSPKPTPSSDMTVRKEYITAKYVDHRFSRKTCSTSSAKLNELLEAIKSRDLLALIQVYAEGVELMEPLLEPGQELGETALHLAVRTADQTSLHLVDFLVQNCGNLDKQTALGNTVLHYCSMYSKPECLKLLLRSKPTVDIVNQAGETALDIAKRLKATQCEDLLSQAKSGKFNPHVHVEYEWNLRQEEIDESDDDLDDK
# Cmpd fluor yeast: compound fluorescence in yeast efflux pump counter-screen. shares compounds with Efflux pump inh. S. cerevisiae AD/pABC3, flow cytometry. fluorescence ratio to DMSO, % at 10 µM. 1,700 compounds, 4% hits;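 active = fluorescence ratio to DMSO above its plate's cutoff, the plate mean ratio plus 5 SD, cut at about 210% in these data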;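 also: unstained yeast with no Nile Red so the signal is compound autofluorescence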
# CaMdr1 efflux inh: blocks the Candida albicans Mdr1 efflux pump in yeast | 1,700 compounds, 1% hits | inhibition, % at 10 µM | AID 588518 | shares compounds with Efflux pump inh | S. cerevisiae AD/CaMDR1, Nile Red efflux, flow cytometry; in the data active = inhibition above about 26%;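 also: higher means more Nile Red retained so more efflux inhibition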
# CaCdr2 efflux inh: inhibitors of Candida albicans Cdr2 efflux pump; shares compounds with Efflux pump inh; S. cerevisiae AD/CaCDR2, Nile Red retention, flow cytometry; Nile Red retention ratio vs DMSO, % at 10 µM; 1,700 compounds, 4% hits; in the data active = Nile Red retention ratio vs DMSO above about 190%;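 also: higher ratio means more blocking of Cdr2 efflux of the dye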
# CaCdr1 efflux inh: Candida Cdr1 efflux pump inhibition. shares compounds with Efflux pump inh. S. cerevisiae AD/CaCDR1, Nile Red efflux, flow cytometry. inhibition, % at 10 µM. 1,700 compounds, 1% hits. AID 588522;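 active = inhibition above the screen-wide mean plus twice its standard deviation, cut at about 32% in these data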
# Hits are given with their value; n = inactive; x = not tested or not shown; + = active, no number. In the library only some 1.9% were active in any assay of this set; here they are far more common.
SMILES,Rtt109 HAT inh,FGF22 binding,ARFGAP1 inh,Efflux pump inh,ASAP1 GAP inh,Cmpd fluor yeast,CaMdr1 efflux inh,CaCdr2 efflux inh,CaCdr1 efflux inh
COc1ccc(S(=O)(=O)Nc2ccc3c(c2)C(=O)N([C@@H](C)CO)C[C@H](C)[C@H](CN(C)C(=O)C2CCCCC2)OCCCC[C@@H](C)O3)cc1,x,n,x,x,x,x,x,x,x
O=c1c(-c2ccccc2)c[nH]n1-c1cccc([N+](=O)[O-])c1,n,n,n,1.0,n,n,n,n,n
COc1cccc(NC(=O)c2ccc3c(c2)CCCC3)c1,n,n,n,52,n,n,n,n,n
O=C(c1cccc(F)c1)N1CCN(C(=O)c2cc3ncc(Br)cn3n2)CC1,n,x,n,14,n,n,n,n,n
C[C@H]1CN([C@@H](C)CO)S(=O)(=O)c2ccc(Br)cc2O[C@@H]1CN(C)Cc1ccccc1,x,n,n,x,n,x,x,x,x
COc1ccc2c(c1)CC/C(=C\c1ccc(OC)c(Cn3cccn3)c1)C2=O,n,x,n,n,n,x,x,x,x
CCOc1ccc(NC(=O)/C(C=Nc2ccccc2)=C(\C)O)cc1,n,n,n,n,n,x,x,x,x
CC12CCCCC1C(C(N)=O)C(=O)O2 (stereo unspecified),n,n,n,x,n,x,x,x,x
O=C(CSc1ccccc1F)Nc1ccc(N2CCOCC2)cc1,n,n,n,0.8,n,n,n,n,n
CN(C)c1ccc(S(=O)(=O)NCC(=O)OCC(=O)Nc2cccc(Cl)c2)cc1[N+](=O)[O-],n,n,n,n,n,x,x,x,x
COc1ccc(-n2c(Cc3cccn3C)nnc2SCC(=O)Nc2cccc(F)c2)cc1,n,n,n,n,n,n,n,n,n
COc1cc2c(cc1OC)C(=O)N1[C@H]3c4cc(C)ccc4OC[C@@H]3[C@H](c3ccccc3)[C@]1(C)C(=O)N2,n,n,n,n,n,n,n,n,n
COc1ccc(S(=O)(=O)Cc2ccc(C(=O)NCCCN3CCc4ccccc4C3)o2)cc1,n,n,n,n,n,x,x,x,x
Nc1c(Cl)cc(C2=NCCn3nc4ccccc4c32)cc1Cl,n,n,n,0.6,n,n,n,n,n
CC(=O)Nc1ccc(S(=O)(=O)NCCC(=O)NCCc2ccc(F)cc2)cc1,n,x,n,n,n,x,x,x,x
Cc1ccc(C2=NN(CC(=O)NCc3ccccn3)C(=O)CC2)cc1,n,n,n,7.6,n,n,n,n,n
Cc1cc(C)c(NC(=O)Cn2c(=O)n(Cc3ccco3)c(=O)c3ccccc32)c(C)c1,n,x,n,1.1,n,n,n,n,n
Clc1ccccc1CSc1nncn1NC/C=C/c1ccccc1,n,n,n,7.6,n,n,n,n,n
S=C(NCCCN1CCOCC1)N1CCN(c2nc(-c3ccccc3)cs2)CC1,n,n,n,1.3,n,n,n,n,n
O=C(CSCCc1ccccn1)Nc1cccnc1Cl,n,x,n,n,n,x,x,x,x
CSCc1ccc(C(=O)NCCSc2ccc(Br)cc2)cc1,n,n,n,7.4,n,n,n,n,n
O=C(Nc1ccc(F)cc1)N[C@H]1CC[C@H](CCn2cc(-c3ccccc3F)nn2)O[C@@H]1CO,x,n,x,x,x,x,x,x,x
CS(=O)(=O)N(CC(=O)Nc1ccccc1C(=O)N1CCOCC1)c1ccccc1,n,x,n,n,n,x,x,x,x
COC(=O)C1=C(C)Nc2c(c(=O)n(C)c(=O)n2C)C1c1ccc(Cl)cc1 (stereo unspecified),n,x,n,22,n,n,n,n,n
CC(=O)Nc1ccc(OC(=O)c2cccs2)cc1,n,x,n,n,n,x,x,x,x
SMILES,Rtt109 HAT inh,FGF22 binding,ARFGAP1 inh,Efflux pump inh,ASAP1 GAP inh,Cmpd fluor yeast,CaMdr1 efflux inh,CaCdr2 efflux inh,CaCdr1 efflux inh
Cc1ccc2c(c1)[C@H]1[C@H](CO2)[C@H](c2ccccc2)[C@]2(C)C(=O)Nc3cc(F)c(F)cc3C(=O)N12,n,n,n,n,n,n,n,n,n
CCn1cc(C(=O)NCCCN2CCCC2)c(=O)c2cc(S(=O)(=O)N3CCc4ccccc4C3)ccc21,x,n,n,1.1,n,n,n,n,n
COc1ccccc1CNC(=O)COc1ccc(C)cc1,n,n,n,n,n,x,x,x,x
C[C@H]1CN([C@@H](C)CO)S(=O)(=O)c2ccc(-c3cccc(F)c3)cc2O[C@@H]1CN(C)C(=O)Nc1cc(F)ccc1F,x,n,x,x,x,x,x,x,x
COCCNC(=O)Cc1ccc(F)cc1,n,n,n,n,n,x,x,x,x
CCCC(=O)Nc1ccc(C(=O)NNC(=O)c2cccs2)cc1,n,n,x,11,x,n,n,n,n
Fc1ccc(CN2CCN(c3ncnc4scc(-c5ccccc5)c34)CC2)cc1,n,n,n,1.7,n,n,n,n,n
CCNC(=S)N1CCC(C(=O)c2ccc3c(c2)OCCO3)CC1,n,n,n,n,n,x,x,x,x
Clc1ccc(C2=NCCn3nc4ccccc4c32)cc1,n,n,n,n,n,x,x,x,x
Cc1cccc2c(C(=O)N3CCN(C(=O)c4ccco4)CC3)cc(-c3cccc(Br)c3)nc12,n,n,n,n,n,x,x,x,x
CCOC(=O)C1=NN(C(=O)Nc2cccc(C(F)(F)F)c2)C2C(=O)N(c3cccc(C(F)(F)F)c3)C(=O)C12 (stereo unspecified),n,x,n,n,n,x,x,x,x
COc1ccc(CNC(=O)c2cc3c(s2)CN(Cc2ccccc2)C3)cc1,n,n,n,0.5,n,n,n,n,n
c1ccc(CN2CCOCC2)cc1,n,x,n,n,n,x,x,x,x
CCOC(=O)c1oc2c(c1C)C(=O)CCC2,n,x,n,6.7,n,n,n,n,n
COc1ccc2sc(-c3ccccc3OC)c(-c3ccc(SC)cc3)c2c1,x,n,n,x,n,x,x,x,x
CC(C)Oc1ccc(-c2cc(C(=O)NCCN3CCOCC3)c3ccccc3n2)cc1,n,x,n,n,n,n,n,n,n
COC(=O)[C@H](CCSC)NC(=O)NCc1cccs1,n,x,n,6.7,n,n,n,n,n
O=C(NCC1CCCO1)C1CCCN(S(=O)(=O)c2cccc(C(F)(F)F)c2)C1 (stereo unspecified),n,n,n,1.3,n,n,n,n,n
CCC(=O)N1CC2(C1)[C@@H](c1ccccc1)[C@@H](CO)N2S(=O)(=O)Cc1ccccc1,x,n,x,x,x,x,x,x,x
O=C(NCc1ccc(F)cc1)c1cnccn1,n,n,n,n,n,x,x,x,x

# Screening data: PubChem BioAssay, several laboratories
